Data taken from ChEMBL document CHEMBL3286287, “Identification of a new selective dopamine D4 receptor ligand” (Bioorg Med Chem, 2014).

Key:
[1] = biological target: D(1B) dopamine receptor (Homo sapiens, UniProt P21918); experiment: Displacement of [3H]SCH23390 from human dopamine D5 receptor by PDSP assay; conditions: for inhibition: concentration not given here
[2] = Selectivity ratio of Ki for human dopamine D3 receptor to Ki for rat dopamine D4 receptor
[3] = biological target: D(1A) dopamine receptor (Homo sapiens, UniProt P21728); experiment: Displacement of [3H]SCH23390 from human dopamine D1 receptor by PDSP assay; conditions: for inhibition: concentration not given here
Chain of D(1A) dopamine receptor (P21728 whole entry): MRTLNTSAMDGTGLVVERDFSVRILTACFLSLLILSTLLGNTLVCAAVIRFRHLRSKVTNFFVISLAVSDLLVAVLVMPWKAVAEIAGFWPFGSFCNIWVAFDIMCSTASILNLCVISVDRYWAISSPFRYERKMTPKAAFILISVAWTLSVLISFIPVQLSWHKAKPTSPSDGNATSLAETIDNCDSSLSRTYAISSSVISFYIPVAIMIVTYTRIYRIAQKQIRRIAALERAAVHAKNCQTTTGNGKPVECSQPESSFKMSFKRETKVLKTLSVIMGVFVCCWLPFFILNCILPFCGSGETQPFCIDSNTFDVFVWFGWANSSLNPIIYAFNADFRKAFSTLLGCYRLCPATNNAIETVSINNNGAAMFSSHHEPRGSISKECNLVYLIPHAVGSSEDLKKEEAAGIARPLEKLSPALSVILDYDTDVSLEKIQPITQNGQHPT

[4] = Selectivity ratio of Ki for human dopamine D2 receptor to Ki for rat dopamine D4 receptor
[5] = biological target: D(3) dopamine receptor (Homo sapiens, UniProt P35462); experiment: Displacement of [3H]N-methylspiperone from human dopamine D3 receptor by PDSP assay
Chain of D(3) dopamine receptor (P35462 whole entry): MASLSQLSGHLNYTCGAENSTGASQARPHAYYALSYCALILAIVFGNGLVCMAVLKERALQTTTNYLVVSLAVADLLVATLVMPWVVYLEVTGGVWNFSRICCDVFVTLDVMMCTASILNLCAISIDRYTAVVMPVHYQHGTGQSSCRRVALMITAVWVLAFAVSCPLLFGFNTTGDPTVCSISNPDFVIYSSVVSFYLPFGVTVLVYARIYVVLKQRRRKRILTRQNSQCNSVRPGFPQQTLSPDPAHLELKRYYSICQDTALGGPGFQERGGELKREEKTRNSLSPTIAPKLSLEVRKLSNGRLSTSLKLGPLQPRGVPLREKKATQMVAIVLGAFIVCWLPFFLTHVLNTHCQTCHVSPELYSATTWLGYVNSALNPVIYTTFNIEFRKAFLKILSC

[6] = biological target: T1, D(4) dopamine receptor (Rattus norvegicus, UniProt P30729); experiment: Displacement of [3H]N-methylspiperone from rat dopamine D4 receptor by PDSP assay
T1 sequence (P30729 whole entry): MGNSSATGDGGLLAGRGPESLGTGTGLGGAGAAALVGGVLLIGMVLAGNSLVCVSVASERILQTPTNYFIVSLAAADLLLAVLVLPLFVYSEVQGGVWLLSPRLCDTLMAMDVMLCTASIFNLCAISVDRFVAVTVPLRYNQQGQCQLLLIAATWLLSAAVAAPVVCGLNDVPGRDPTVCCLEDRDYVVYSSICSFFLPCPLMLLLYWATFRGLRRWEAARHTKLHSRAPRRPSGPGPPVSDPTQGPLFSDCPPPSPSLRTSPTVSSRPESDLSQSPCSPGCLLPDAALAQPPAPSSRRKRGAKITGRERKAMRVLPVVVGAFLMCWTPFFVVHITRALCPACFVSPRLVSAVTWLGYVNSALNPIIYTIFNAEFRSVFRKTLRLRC

[7] = biological target: D(2) dopamine receptor (Homo sapiens, UniProt P14416); experiment: Displacement of [3H]N-methylspiperone from human dopamine D2 receptor by PDSP assay
Chain of D(2) dopamine receptor (P14416 whole entry): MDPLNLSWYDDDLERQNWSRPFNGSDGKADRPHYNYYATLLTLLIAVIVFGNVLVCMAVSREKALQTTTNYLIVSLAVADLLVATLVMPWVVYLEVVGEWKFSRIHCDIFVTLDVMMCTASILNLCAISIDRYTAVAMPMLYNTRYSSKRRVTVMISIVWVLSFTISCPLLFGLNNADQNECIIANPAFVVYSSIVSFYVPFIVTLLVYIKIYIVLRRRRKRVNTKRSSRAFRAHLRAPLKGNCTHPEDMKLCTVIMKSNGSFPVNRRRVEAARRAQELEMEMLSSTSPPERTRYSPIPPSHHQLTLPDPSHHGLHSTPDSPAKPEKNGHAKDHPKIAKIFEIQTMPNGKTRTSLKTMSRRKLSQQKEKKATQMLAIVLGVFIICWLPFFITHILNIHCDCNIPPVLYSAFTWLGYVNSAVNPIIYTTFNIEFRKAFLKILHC

[8] = biological target: 5-hydroxytryptamine receptor 2A (Rattus norvegicus, UniProt P14842); experiment: Displacement of [3H]ketanserin from rat 5-HT2A receptor by PDSP assay
Chain of 5-hydroxytryptamine receptor 2A (P14842 whole entry): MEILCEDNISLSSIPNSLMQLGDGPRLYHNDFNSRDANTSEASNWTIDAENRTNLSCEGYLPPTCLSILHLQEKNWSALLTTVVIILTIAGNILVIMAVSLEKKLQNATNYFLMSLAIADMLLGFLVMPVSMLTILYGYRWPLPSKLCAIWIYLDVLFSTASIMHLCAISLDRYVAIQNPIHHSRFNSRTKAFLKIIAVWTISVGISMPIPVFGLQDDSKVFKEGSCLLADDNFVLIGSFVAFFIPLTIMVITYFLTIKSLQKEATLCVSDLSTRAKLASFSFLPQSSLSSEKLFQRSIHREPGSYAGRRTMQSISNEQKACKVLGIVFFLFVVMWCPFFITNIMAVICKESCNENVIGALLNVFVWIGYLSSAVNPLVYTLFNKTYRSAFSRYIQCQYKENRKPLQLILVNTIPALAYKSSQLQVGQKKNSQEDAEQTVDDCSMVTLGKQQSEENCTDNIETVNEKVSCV
In short: (§1)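 Ki values were determined by the NIMH Psychoactive Drug Screening Program using radioligand displacement. Compounds first went through a primary assay.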

[9] = biological target: T2, 5-hydroxytryptamine receptor 2C (Rattus norvegicus, UniProt P08909); experiment: Displacement of [3H]mesulergine from rat 5-HT2C receptor by PDSP assay; in short: as §1
T2 sequence (P08909 whole entry): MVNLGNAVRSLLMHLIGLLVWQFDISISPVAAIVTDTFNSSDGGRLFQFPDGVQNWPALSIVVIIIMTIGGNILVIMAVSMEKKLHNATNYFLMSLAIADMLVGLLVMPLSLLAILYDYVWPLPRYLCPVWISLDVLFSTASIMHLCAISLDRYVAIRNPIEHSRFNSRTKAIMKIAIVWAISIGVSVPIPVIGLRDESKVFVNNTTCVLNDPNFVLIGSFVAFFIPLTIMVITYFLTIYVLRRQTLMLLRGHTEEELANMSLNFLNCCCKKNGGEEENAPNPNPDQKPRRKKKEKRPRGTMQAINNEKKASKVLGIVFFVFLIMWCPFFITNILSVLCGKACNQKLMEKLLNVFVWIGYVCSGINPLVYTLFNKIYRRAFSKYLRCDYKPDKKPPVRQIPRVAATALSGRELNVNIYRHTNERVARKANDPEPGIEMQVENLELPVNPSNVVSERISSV

[10] = Binding affinity to sigma-2 receptor (unknown origin) by PDSP assay; set-up: species or system Homo sapiens
[11] = biological target: 5-hydroxytryptamine receptor 7 (Homo sapiens, UniProt P34969); experiment: Displacement of [3H]LSD from human 5-HT7 receptor by PDSP assay
Chain of 5-hydroxytryptamine receptor 7 (P34969 whole entry): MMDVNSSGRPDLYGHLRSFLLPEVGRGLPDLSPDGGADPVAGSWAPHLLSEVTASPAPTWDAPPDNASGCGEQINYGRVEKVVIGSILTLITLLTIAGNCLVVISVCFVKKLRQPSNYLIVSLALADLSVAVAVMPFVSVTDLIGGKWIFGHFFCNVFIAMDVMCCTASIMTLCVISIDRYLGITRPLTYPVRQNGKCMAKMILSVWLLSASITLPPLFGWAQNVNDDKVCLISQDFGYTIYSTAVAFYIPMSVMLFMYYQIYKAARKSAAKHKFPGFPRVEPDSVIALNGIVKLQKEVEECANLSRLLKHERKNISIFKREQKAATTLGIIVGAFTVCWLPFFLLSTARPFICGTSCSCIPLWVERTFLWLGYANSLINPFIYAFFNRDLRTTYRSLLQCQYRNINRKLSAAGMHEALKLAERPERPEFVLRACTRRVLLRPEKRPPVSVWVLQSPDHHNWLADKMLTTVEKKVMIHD

[12] = biological target: Sigma non-opioid intracellular receptor 1 (Homo sapiens, UniProt Q99720); experiment: Binding affinity to sigma-1 receptor (unknown origin) by PDSP assay
Chain of Sigma non-opioid intracellular receptor 1 (Q99720 whole entry): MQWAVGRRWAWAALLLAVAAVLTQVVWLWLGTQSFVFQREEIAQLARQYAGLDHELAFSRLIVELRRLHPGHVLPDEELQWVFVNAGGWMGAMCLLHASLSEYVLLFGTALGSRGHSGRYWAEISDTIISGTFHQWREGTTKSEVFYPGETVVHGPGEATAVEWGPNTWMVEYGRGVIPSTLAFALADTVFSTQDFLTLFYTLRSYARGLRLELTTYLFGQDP

Chain of D(1B) dopamine receptor (P21918 whole entry): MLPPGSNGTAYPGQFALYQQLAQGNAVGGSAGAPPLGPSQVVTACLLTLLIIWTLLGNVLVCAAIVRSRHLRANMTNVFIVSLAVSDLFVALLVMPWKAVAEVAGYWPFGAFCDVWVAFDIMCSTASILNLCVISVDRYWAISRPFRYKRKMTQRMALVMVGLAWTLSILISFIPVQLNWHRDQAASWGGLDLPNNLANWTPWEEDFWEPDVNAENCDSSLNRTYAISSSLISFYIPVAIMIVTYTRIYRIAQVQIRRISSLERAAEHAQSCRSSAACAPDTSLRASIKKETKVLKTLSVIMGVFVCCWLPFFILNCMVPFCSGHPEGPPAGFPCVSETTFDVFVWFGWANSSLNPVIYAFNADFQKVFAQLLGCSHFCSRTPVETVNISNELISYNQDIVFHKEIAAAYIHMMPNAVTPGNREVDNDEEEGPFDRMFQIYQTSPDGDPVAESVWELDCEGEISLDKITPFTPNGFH

Compound	Ki [1] [nM]	Ratio Ki [2]	Ki ([3]; read-out: Ki) [nM]	Ratio Ki [4]	inhibition [1] [%]	Ki ([5]; read-out: Ki) [nM]	Ki ([6]; read-out: Ki) [nM]	Ki [7] [nM]	further results
Fc1ccc(CCCCN2CCN(c3ccc(Cl)cc3)CC2)cc1	1760	33.5	589	36.4	–	–	–	–	–
Fc1ccc(OCCCN2CCC(c3ccc(Cl)cc3)CC2)cc1	867	73.3	126	4.3	–	–	–	–	–
Fc1ccc(CCCCN2CCN(c3ccccn3)CC2)cc1	1450	–	–	–	–	–	–	–	–
Clc1ccc(N2CCN(CCCCc3nc4ccccc4o3)CC2)cc1	–	1.1	–	–	< 50	33	30.6	–	inhibition [3]: < 50%
Clc1ccc(N2CCN(CCCc3nc4ccccc4s3)CC2)cc1	> 10000	6.9	1270	74.9	–	214	–	–	–
Cc1ccc(N2CCN(CCCOc3ccc(F)cc3)CC2)nc1	2580	170	260	951	–	187	–	1050	–
Fc1ccc2c(c1)CC(CCN1CCN(c3ccc(Cl)cc3)CC1)C2 (centres undefined)	–	–	837	–	< 50	2770	13	1420	–
Clc1ccc(N2CCN(CCCc3cc4ccccc4o3)CC2)cc1	–	29	1410	25.1	< 50	2290	78.9	1980	–
Clc1ccc(N2CCN(CCCc3nc4ccccc4o3)CC2)cc1	> 10000	1.5	1170	27.3	–	180	145	3960	–
Clc1ccc(N2CCN(CCc3cc4ccccc4o3)CC2)cc1	–	–	–	–	< 50	–	–	–	inhibition [3]: < 50%
[O-][S+](CCCN1CCN(c2ccc(Cl)cc2)CC1)c1ccc(F)cc1 (centres undefined)	–	103	–	48.8	< 50	1340	13	635	inhibition [3]: < 50%
Fc1ccc(SCCCN2CCN(c3ccccn3)CC2)cc1	3220	28.1	265	32.1	–	–	–	–	–
Clc1ccc(N2CCN(CCCCCc3nc4ccccc4o3)CC2)cc1	> 10000	0.5	7940	13	–	119	240	3110	–
c1cnc(N2CCN(CCCc3nc4ccccc4s3)CC2)nc1	–	–	–	–	–	–	3.9	–	Ki [8]: 283 nM; Ki [9]: 280 nM; Ki [10]: 162 nM; pKi [10]: 6.79; Ki [11]: 342 nM; Ki [12]: 350 nM
Clc1ccc(N2CCN(CCc3nc4ccccc4o3)CC2)cc1	–	0.6	–	–	< 50	850	1410	–	inhibition [3]: < 50%
FC(F)(F)c1ccc(OCCCN2CCN(c3ccccn3)CC2)cc1	> 10000	29.6	2340	91	–	355	12	1090	–

Compound	Ki [1] [nM]	Ratio Ki [2]	Ki ([3]; read-out: Ki) [nM]	Ratio Ki [4]	inhibition [1] [%]	Ki ([5]; read-out: Ki) [nM]	Ki ([6]; read-out: Ki) [nM]	Ki [7] [nM]	further results
Fc1ccc(SCCCN2CCN(c3ncccn3)CC2)cc1	1370	3.2	495	20.1	–	–	–	–	–
Fc1ccc(SCCCN2CCN(c3ccc(Cl)cc3)CC2)cc1	2810	48.5	52	24.3	–	–	–	–	–
Clc1ccc(N2CCN(CCCOc3ccccc3)CC2)cc1	–	130	–	79.8	–	–	–	–	Ki ([5]; read-out: pKi (converted)): 794 nM; Ki ([6]; read-out: pKi (converted)): 5.5 nM
Clc1ccc(N2CCCN(CCCc3cc4ccccc4o3)CC2)cc1	1520	7.9	274	13.5	–	1460	185	2510	–
Fc1ccc(OCCCN2CCN(c3ncccn3)CC2)cc1	–	185	259	151	< 50	–	–	–	–
O=C(CCCN1CCN(c2ccc(Cl)cc2)CC1)c1ccc(F)cc1	–	–	–	–	–	–	17.5	–	–
Cc1ccc(N2CCN(CCCSc3ccc(F)cc3)CC2)nc1	2160	8.5	222	55.3	–	170	20	1110	–
Fc1ccc(OCCCN2CCN(c3ccc(Cl)cc3)CC2)cc1	2680	–	135	–	–	–	–	–	–
c1cnc(N2CCN(CCCCc3nc4ccccc4s3)CC2)nc1	–	–	–	–	–	–	0.84	–	–
Fc1ccc(CCCCN2CCN(c3ncccn3)CC2)cc1	3810	–	134	–	–	–	–	–	–
Clc1ccc(N2CCN(CCCCc3nc4ccccc4s3)CC2)cc1	–	7.8	1900	54.8	–	31	–	–	–
O=C1c2ccc(F)cc2CC1CCN1CCN(c2ccc(Cl)cc2)CC1 (centres undefined)	–	406	641	253	< 50	2480	6.1	1540	–
O=C1c2ccccc2CC1CCN1CCN(c2ccc(Cl)cc2)CC1 (centres undefined)	–	126	1700	–	< 50	4530	36	> 10000	Ki ([3]; read-out: pKi (converted)): 389 nM
Cc1ccc(N2CCN(CCCCc3ccc(F)cc3)CC2)nc1	3260	–	521	–	–	–	–	–	–
Clc1ccc(N2C[C@H]3C[C@@H]2CN3CCCc2cc3ccccc3o2)cc1	–	0.3	–	> 4.2	< 50	–	2400	–	inhibition [3]: < 50%
